# From ChEMBL document CHEMBL4316593 (Eur J Med Chem, 2019)
# Activity calls are given as the source filed them. The rule behind the calls is not given here.
# Legend:
# U-87 MG [1] = experiment: Induction of DNA damage in human U87 cells assessed as change in PEA15 gene expression at cytotoxic IC50 measured after 48 hrs […] relative to control; format: functional, U-87MG ATCC
# Summary of the method: (§1)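 U87 expression profiling. Cells incubated 48hrs at 37°C, 5% CO₂ with the IC₅₀ concentration, alongside a cisplatin and an untreated control, in triplicate. RNA was isolated by one common protocol and profiled. DEGs were called with DESeq2 (q < 0.05, fold change > 1.5) and expressed as fold change versus untreated.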
# U-87 MG [2] = experiment: Induction of DNA damage in human U87 cells assessed as change in DTL gene expression at cytotoxic IC50 measured after 48 hrs […] relative to control; format: functional, U-87MG ATCC; summary of the method: as §1
# [3] = Inhibition of RTK/PI3K/AKT/mTOR signaling in human U87 cells assessed as up regulation of TTYH3 gene expression at cytotoxic IC50 measured after 48 hrs relative to control; format: cell-based; settings: U-87MG ATCC
# [4] = Inhibition of RTK/PI3K/AKT/mTOR signaling in human U87 cells assessed as down regulation of POP4 gene expression at cytotoxic IC50 measured after 48 hrs relative to control; format: cell-based; settings: U-87MG ATCC
# Summary of the method: (§2)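 Cells were exposed for 48hrs at 37°C in humidified 5% CO₂ to the compound at its previously determined IC₅₀, with Cisplatin at its IC₅₀ and an untreated negative control alongside. Each condition was run in triplicate. RNA was isolated from all samples by the same protocol. Genes were called differentially expressed by DESeq2 at q-value < 0.05 and fold change > 1.5.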
# [5] = Inhibition of RTK/PI3K/AKT/mTOR signaling in human U87 cells assessed as down regulation of DEF8 gene expression at cytotoxic IC50 measured after 48 hrs relative to control; format: cell-based; settings: U-87MG ATCC
# Summary of the method: (§3)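 U87 cells grown in MEM with 10% FBS at 37°C, 5% CO2. Cells exposed to IC50 of test compound for 48 hrs, alongside untreated and cisplatin controls, each condition in triplicate. RNA isolated and profiled; differential expression called with DESeq2 (q-value < 0.05, fold change > 1.5), fold change versus untreated.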
# [6] = Inhibition of RTK/PI3K/AKT/mTOR signaling in human U87 cells assessed as down regulation of ATP6V0D1 gene expression at cytotoxic IC50 measured after 48 hrs relative to control; format: cell-based; settings: U-87MG ATCC; summary of the method: as §3
# [7] = Inhibition of RTK/PI3K/AKT/mTOR signaling in human U87 cells assessed as up regulation of single Ig and TIR domain containing gene expression at cytotoxic IC50 measured after 48 hrs relative to control; format: cell-based; settings: U-87MG ATCC
# [8] = Inhibition of RTK/PI3K/AKT/mTOR signaling in human U87 cells assessed as up regulation of STC2 gene expression at cytotoxic IC50 measured after 48 hrs relative to control; format: cell-based; settings: U-87MG ATCC
# LN-229 = experiment: Cell cycle arrest in human LN229 cells assessed as decrease in accumulation at G2/M-phase at cytotoxic IC50 measured after 48 hrs by propidium iodide staining based fluorescence cell imaging analysis; format: functional
# Summary of the method: (§4)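 Cell cycle by PI staining. Cells seeded at 1×10^6 and grown overnight at 37°C, 5% CO₂, then exposed for 48hrs at their IC₅₀ concentration, with DMSO and cisplatin controls. Cells were trypsinized, washed in cold PBS and fixed in 70% ethanol at 4°C for 30 min. They were stained with PI in Triton X-100/RNase for 15 min at 37°C and imaged by fluorescence microscopy. Reported as mean ± S.E.M of triplicates.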
# U-87 MG [9] = experiment: Induction of DNA damage in human U87 cells assessed as change in SFN gene expression at cytotoxic IC50 measured after 48 hrs […] relative to control; format: functional, U-87MG ATCC; summary of the method: as §3
# [10] = Inhibition of RTK/PI3K/AKT/mTOR signaling in human U87 cells assessed as up regulation of NARS gene expression at cytotoxic IC50 measured after 48 hrs relative to control; format: cell-based; settings: U-87MG ATCC; summary of the method: as §2
# [11] = Inhibition of RTK/PI3K/AKT/mTOR signaling in human U87 cells assessed as down regulation of COX17 gene expression at cytotoxic IC50 measured after 48 hrs relative to control; format: cell-based; settings: U-87MG ATCC; summary of the method: as §3
# [12] = Inhibition of RTK/PI3K/AKT/mTOR signaling in human U87 cells assessed as down regulation of SOD2 gene expression at cytotoxic IC50 measured after 48 hrs relative to control; format: cell-based; settings: U-87MG ATCC; summary of the method: as §2
# [13] = Inhibition of RTK/PI3K/AKT/mTOR signaling in human U87 cells assessed as up regulation of fibroblast growth factor 19 gene expression at cytotoxic IC50 measured after 48 hrs relative to control; format: cell-based
# [14] = Inhibition of RTK/PI3K/AKT/mTOR signaling in human U87 cells assessed as down regulation of MAP2 gene expression at cytotoxic IC50 measured after 48 hrs relative to control; format: cell-based; settings: U-87MG ATCC; summary of the method: as §2
# [15] = Inhibition of RTK/PI3K/AKT/mTOR signaling in human U87 cells assessed as down regulation of DHX30 gene expression at cytotoxic IC50 measured after 48 hrs relative to control; format: cell-based; settings: U-87MG ATCC; summary of the method: as §3
# U-87 MG [16] = experiment: Cell cycle arrest in human U87 cells assessed as accumulation at S-phase at cytotoxic IC50 measured after 48 hrs by propidium iodide staining based fluorescence cell imaging analysis (reference value: 19.2%); format: functional, U-87MG ATCC; summary of the method: as §4
# [17] = Inhibition of RTK/PI3K/AKT/mTOR signaling in human U87 cells assessed as up regulation of TOMM22 gene expression at cytotoxic IC50 measured after 48 hrs relative to control; format: cell-based; settings: U-87MG ATCC
# [18] = Inhibition of RTK/PI3K/AKT/mTOR signaling in human U87 cells assessed as up regulation of CPLX1 gene expression at cytotoxic IC50 measured after 48 hrs relative to control; format: cell-based; settings: U-87MG ATCC; summary of the method: as §2
# [19] = Inhibition of RTK/PI3K/AKT/mTOR signaling in human U87 cells assessed as up regulation of ral guanine nucleotide dissociation stimulator gene expression at cytotoxic IC50 measured after 48 hrs relative to control; format: cell-based; settings: U-87MG ATCC
# U-87 MG [20] = experiment: Cell cycle arrest in human U87 cells assessed as change in E2F2 gene expression at cytotoxic IC50 measured after 48 hrs […] relative to control; format: functional, U-87MG ATCC; summary of the method: as §1
# [21] = Inhibition of RTK/PI3K/AKT/mTOR signaling in human U87 cells assessed as up regulation of tribbles pseudokinase 2 gene expression at cytotoxic IC50 measured after 48 hrs relative to control; format: cell-based; settings: U-87MG ATCC
# [22] = Inhibition of RTK/PI3K/AKT/mTOR signaling in human U87 cells assessed as up regulation of proline-serine-threonine phosphatase interacting protein 2 gene expression at cytotoxic IC50 measured after 48 hrs relative to control; format: cell-based; settings: U-87MG ATCC
# [23] = Inhibition of RTK/PI3K/AKT/mTOR signaling in human U87 cells assessed as down regulation of COG1 gene expression at cytotoxic IC50 measured after 48 hrs relative to control; format: cell-based; settings: U-87MG ATCC; summary of the method: as §3
# [24] = Inhibition of RTK/PI3K/AKT/mTOR signaling in human U87 cells assessed as up regulation of ADP ribosylation factor like GTPase 6 interacting protein 5 gene expression at cytotoxic IC50 measured after 48 hrs relative to control; format: cell-based; settings: U-87MG ATCC; summary of the method: as §2
# [25] = Inhibition of RTK/PI3K/AKT/mTOR signaling in human U87 cells assessed as up regulation of ras homolog family member Q gene expression at cytotoxic IC50 measured after 48 hrs relative to control; format: cell-based; settings: U-87MG ATCC
# U-87 MG [26] = experiment: Cell cycle arrest in human U87 cells assessed as change in MDM2 gene expression at cytotoxic IC50 measured after 48 hrs […] relative to control; format: functional, U-87MG ATCC; summary of the method: as §1
smiles,measurement,setting,value
CC(=O)C(=NNc1ccccc1C#N)C(C)=O,fold change (FC),U-87 MG [1],-1.195
same,fold change (FC),U-87 MG [2],1.519
same,log2FC,[3],0.524
same,log2FC,[4],-0.816
same,log2FC,[5],-0.591
same,log2FC,[6],-1.21
same,log2FC,[7],0.676
same,log2FC,[8],3.02
same,Activity,LN-229,Active
same,fold change (FC),U-87 MG [9],1.949
same,log2FC,[10],0.53
same,log2FC,[11],-1.13
same,log2FC,[12],-0.617
same,log2FC,[13],0.722
same,log2FC,[14],-1.55
same,log2FC,[15],-0.431
same,Activity,U-87 MG [16],2.8%
same,log2FC,[17],0.475
same,log2FC,[18],1.75
same,log2FC,[19],0.685
same,fold change (FC),U-87 MG [20],2.384
same,log2FC,[21],1.41
same,log2FC,[22],0.785
same,log2FC,[23],-0.632
same,log2FC,[24],0.661
same,log2FC,[25],0.702
same,fold change (FC),U-87 MG [26],1.471
